pEC50: −log10 of the molar value. Active and inactive are the calls of the source. The rule behind the calls is not given here.
What was measured:
[1] = (§1) Activation of AMPK in rat liver assessed as SAMS peptide phosphorylation; format: functional, tissue-based
Summary of the method: (§2)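 Kinase activity is read as phosphorylation of the SAMS peptide substrate. Substrate concentration is 20 in standard assays and 100 in additivity assays.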

Rattus norvegicus = organism: Rattus norvegicus; test: as §1; format: functional, tissue-based; summary of the method: as §2

SMILES	pEC50 [1]	Activity (Rattus norvegicus)
Cn1c(=O)c(C#N)c(O)c2c(-c3ccc(Cl)cc3)csc21	–	inactive
Cn1c(=O)c(C#N)c(O)c2c(-c3ccc(Br)cc3)c(F)sc21	–	inactive
O=c1[nH]c2scc(-c3ccccc3)c2c(O)c1-c1ccccc1	–	inactive
N#Cc1c(O)c2c(-c3ccccc3)c([N+](=O)[O-])sc2[nH]c1=O	–	inactive
Cn1c(=O)c(C#N)c(N)c2c(-c3ccc(Br)cc3)csc21	–	inactive
COc1c(C#N)c(=O)[nH]c2scc(-c3ccccc3)c12	–	inactive
O=c1cc(O)c2c(-c3ccccc3)csc2[nH]1	–	inactive
CN(C)c1c(O)c2c(-c3ccccc3)csc2[nH]c1=O	–	inactive
Cn1c(=O)c(C#N)c(O)c2c(-c3ccccc3)csc21	–	inactive
N#Cc1c(O)c2c(-c3ccccc3)c(-c3ccccc3O)sc2[nH]c1=O	–	inactive
N#Cc1c(O)c2c(-c3ccc(F)cc3)c(Br)sc2[nH]c1=O	5.00	–

Now from value to compound, other results behind:

pEC50 [1]	SMILES	Activity (Rattus norvegicus)
3.74	COc1cccc(-c2c(O)c3c(-c4ccccc4)csc3[nH]c2=O)c1	–
4.26	COC(=O)c1ccc(-c2csc3[nH]c(=O)c(C#N)c(O)c23)cc1	–
5.10	COCOc1ccc(-c2csc3[nH]c(=O)c(C#N)c(O)c23)cc1	–
3.74	O=c1[nH]c2scc(-c3ccccc3)c2c(O)c1-c1cccs1	–
4.70	N#Cc1c(O)c2c(-c3ccc(O)cc3)csc2[nH]c1=O	–
4.40	C=CCc1ccc(-c2csc3[nH]c(=O)c(C#N)c(O)c23)cc1	–
5.70	N#Cc1c(O)c2c(-c3ccc(O)cc3)c(Cl)sc2[nH]c1=O	–
5.24	N#Cc1c(O)c2c(-c3ccccc3)c(Br)sc2[nH]c1=O	–
4.06	O=c1[nH]c2scc(-c3ccccc3)c2c(O)c1Cl	–
4.42	N#Cc1c(O)c2c(-c3cccc(O)c3)csc2[nH]c1=O	–
4.08	N#Cc1c(O)c2c(-c3ccc(F)cc3)csc2[nH]c1=O	–
4.70	N#Cc1c(O)c2c(-c3ccc4c(c3)OCO4)csc2[nH]c1=O	–
4.14	N#Cc1c(O)c2c(-c3ccc(Br)cc3)csc2[nH]c1=O	–
5.43	N#Cc1c(O)c2c(-c3ccccc3)c(Cl)sc2[nH]c1=O	–
4.09	N#Cc1c(O)c2c(-c3ccc(Cl)cc3)csc2[nH]c1=O	–
4.42	N#Cc1c(O)c2c(-c3ccccc3)csc2[nH]c1=O	–
3.76	COC(=O)c1c(O)c2c(-c3ccccc3)csc2[nH]c1=O	–
